Test results from the array DNA melting data of Ke et al. (doi:10.1101/2024.01.08.574731).

How the values were obtained:
[1] = melting temperature; fluorescence melt of hairpins on a sequencing array, two-state fit, raised by 9.35 °C to match UV melts; details: sodium 0.088 M
Procedure, shortened: (§1)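 Folding enthalpy and melting temperature come from bootstrapped two-state fits to Cy3 fluorescence of library hairpins carrying annealed Cy3 and quencher oligos on a sequenced MiSeq flow cell. Imaging was done in 50 mM Na-HEPES pH 8.0, 25 mM NaCl, stepping by 2.5 °C up to 60 °C, and signals were normalised to pre-quench Cy3 and to control constructs. Results of four replicates were combined by inverse variance, and fitted temperatures were raised by 9.35 °C to match UV melts.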

[2] = folding enthalpy; higher = less favourable; fluorescence melt of hairpins on a sequencing array, two-state fit; details: sodium 0.088 M
Procedure, shortened: as §1

Sequence | Tm [1] [°C] | folding enthalpy [2] [kcal/mol]
GATCATTAGGATGATC ((((((....)))))) | 47.8 | -35.3
GATCATTAGTATGATC ((((((....)))))) | 45.2 | -31.8
GATCATTATAATGATC ((((((....)))))) | 49.7 | -33.1
GATCATTCACATGATC ((((((....)))))) | 46.6 | -39.8
GATCATTCCTATGATC ((((((....)))))) | 49.7 | -31.5
GATCATTCGATGATC ((((((...)))))) | 47.2 | -35.8
GATCATTCGCATGATC ((((((....)))))) | 47.5 | -34
GATCATTCGGATGATC ((((((....)))))) | 48.1 | -35.5
GATCATTCTAATGATC ((((((....)))))) | 49.4 | -31.9
GATCATTCTGATGATC ((((((....)))))) | 49.5 | -39.7
GATCATTGCCATGATC ((((((....)))))) | 46.4 | -39.3
GATCATTGGATGATC ((((((...)))))) | 44.8 | -31.7
GATCATTTGGATGATC ((((((....)))))) | 48.5 | -36.9
GATCATTTTCATGATC ((((((....)))))) | 47.6 | -31.1
GATCCAAAATGGATC ((((((...)))))) | 48.9 | -31.5
GATCCAAAGCTGGATC ((((((....)))))) | 47.2 | -36.3
GATCCAAAGGTGGATC ((((((....)))))) | 47 | -26.1
GATCCAAAGTGGATC ((((((...)))))) | 48.8 | -30.9
GATCCAAATTTGGATC ((((((....)))))) | 52.9 | -36.1
GATCCAACCCTGGATC ((((((....)))))) | 48.3 | -29
GATCCAACGGTGGATC ((((((....)))))) | 49 | -43.3
GATCCAACTTTGGATC ((((((....)))))) | 51 | -43.3
GATCCAAGAGTGGATC ((((((....)))))) | 46 | -28.6
GATCCAATATGGATC ((((((...)))))) | 51.3 | -38.7

Sequence | Tm [1] [°C] | folding enthalpy [2] [kcal/mol]
GATCCAATCATGGATC ((((((....)))))) | 50.8 | -37.5
GATCCACAATTGGATC ((((((....)))))) | 47.5 | -32.4
GATCCACACATGGATC ((((((....)))))) | 52.4 | -40
GATCCACACCTGGATC ((((((....)))))) | 51 | -44.8
GATCCACAGCTGGATC ((((((....)))))) | 47.6 | -31.7
GATCCACATCTGGATC ((((((....)))))) | 49.2 | -29.1
GATCCACCCTTGGATC ((((((....)))))) | 50.4 | -34.8
GATCCACCGGTGGATC ((((((....)))))) | 60.3 | -50
GATCCACCTTTGGATC ((((((....)))))) | 50.1 | -34.9
GATCCACGAAAGTGCATC (((.(((....))).))) | 32.8 | -16.1
GATCCACGAATGGATC ((((((....)))))) | 48.1 | -34.4
GATCCACGCTGGATC ((((((...)))))) | 51.6 | -31.3
GATCCACGTGTGGATC ((((((....)))))) | 65.9 | -44.5
GATCCACTCGTGGATC ((((((....)))))) | 63.2 | -45.8
GATCCACTCTGGATC ((((((...)))))) | 52.4 | -36.5
GATCCACTTGTGGATC ((((((....)))))) | 66.5 | -37.5
GATCCAGAATGGATC ((((((...)))))) | 58.1 | -50.9
GATCCAGAGCTGGATC ((((((....)))))) | 50.4 | -37.6
GATCCAGAGTGGATC ((((((...)))))) | 48.8 | -31.3
GATCCAGATATGGATC ((((((....)))))) | 57.1 | -41.7
GATCCAGATTGGATC ((((((...)))))) | 50.6 | -34.1
GATCCAGCAGTGGATC ((((((....)))))) | 52.7 | -41.1
GATCCAGCGATGGATC ((((((....)))))) | 55.6 | -42.4
GATCCAGGAATGGATC ((((((....)))))) | 54 | -40.6

Sequence | Tm [1] [°C] | folding enthalpy [2] [kcal/mol]
GATCCAGGCGTGGATC ((((((....)))))) | 53.6 | -40.9
GATCCAGGTTGGATC ((((((...)))))) | 50.7 | -41.9
GATCCAGGTTTGGATC ((((((....)))))) | 51.7 | -42.5
GATCCAGTCTGGATC ((((((...)))))) | 55.1 | -38.1
GATCCAGTGCTGGATC ((((((....)))))) | 52.8 | -47.8
GATCCAGTGTTGGATC ((((((....)))))) | 50.8 | -36.9
GATCCAGTTTTGGATC ((((((....)))))) | 52.4 | -41.6
GATCCATAATGGATC ((((((...)))))) | 49.6 | -34.8
GATCCATACATGGATC ((((((....)))))) | 55.8 | -50.8
GATCCATACTGGATC ((((((...)))))) | 51.4 | -37.6
GATCCATAGTGGATC ((((((...)))))) | 49.2 | -38.1
GATCCATATCTGGATC ((((((....)))))) | 49.7 | -35.5
GATCCATATTGGATC ((((((...)))))) | 51.7 | -37.3
GATCCATCGCTGGATC ((((((....)))))) | 50.8 | -39.1
GATCCATCTTGGATC ((((((...)))))) | 51.6 | -35.2
GATCCATGACTGGATC ((((((....)))))) | 48.6 | -35.5
GATCCATGAGTGGATC ((((((....)))))) | 55 | -35.3
GATCCATGCTGGATC ((((((...)))))) | 52 | -35.3
GATCCATGGGTGGATC ((((((....)))))) | 54.4 | -41.4
GATCCATGGTTGGATC ((((((....)))))) | 51.3 | -42.8
GATCCATGTCTGGATC ((((((....)))))) | 50.5 | -40.9
GATCCATTCGTGGATC ((((((....)))))) | 55.3 | -41.1
GATCCCAACCGGGATC ((((((....)))))) | 63.4 | -35.1
GATCCCAAGGGGGATC ((((((....)))))) | 58.1 | -33

Sequence | Tm [1] [°C] | folding enthalpy [2] [kcal/mol]
GATCCCAAGTGGGATC ((((((....)))))) | 60.5 | -37.4
GATCCCACACGGGATC ((((((....)))))) | 63.1 | -43.7
GATCCCACTTGGGATC ((((((....)))))) | 61.1 | -42.5
GATCCCAGCGGGGATC ((((((....)))))) | 60.6 | -34.9
GATCCCAGGGGGATC ((((((...)))))) | 67 | -34.7
GATCCCATAAGGGATC ((((((....)))))) | 63.9 | -39.4
GATCCCATCTGGGATC ((((((....)))))) | 62.6 | -36.2
GATCCCATGCGGGATC ((((((....)))))) | 60.6 | -34
GATCCCATGGGGGATC ((((((....)))))) | 60.1 | -32.4
GATCCCCAAGGGATC ((((((...)))))) | 58.9 | -30.9
GATCCCCACTGGGATC ((((((....)))))) | 62.2 | -35.3
GATCCCCAGGGGGATC ((((((....)))))) | 65.5 | -29
GATCCCCCATGGGATC ((((((....)))))) | 59.9 | -36.5
GATCCCCCCGGGATC ((((((...)))))) | 65.8 | -33.1
GATCCCCGCGGGATC ((((((...)))))) | 65.9 | -34.5
GATCCCCTAAGGGATC ((((((....)))))) | 63.2 | -39.1
GATCCCCTACGGGATC ((((((....)))))) | 61.9 | -35.3
GATCCCCTATGGGATC ((((((....)))))) | 60.8 | -36.9
GATCCCCTCAGGGATC ((((((....)))))) | 66 | -41.7
GATCCCCTCGGGATC ((((((...)))))) | 61.4 | -35.6
GATCCCGAAAGGGAAATC ((((((....)))..))) | 35.1 | -12.1
GATCCCGAAAGGGAATC ((((((....))).))) | 49.6 | -14.5
GATCCCGAAAGGGATATC ((((((....)))..))) | 52 | -15.6
GATCCCGAAAGGGGAATC ((((((....)))..))) | 36.1 | -12.3
